p47phox inh: p47phox (human) inhibition. 220,000 compounds, 0.53% hits. p47phox/p22phox peptide binding, fluorescence polarization, 2 h. inhibition, % at 24.7 µM. P14598;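 also: 0% = p47phox with labelled peptide and 100% = labelled peptide alone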
eIF4E-4G inh: eIF4E/eIF4G interaction inhibition in translation initiation | P63073+Q04637 | TR-FRET eIF4E-eIF4GI(517-606) binding, 2 h | inhibition, % at 21.7 µM | 220,000 compounds, 0.37% hits;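 also: 0% = full FRET control wells and 100% = background wells lacking eIF4GI fragment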
Wee1 degr inh: human Wee1 degradation inhibition, primary screen. P30291. HeLa Luc-Wee1K328M stability, luciferase luminescence; 100% = proteasome inhibitor MG132 effect. reporter increase, % at 5 µM. 220,000 compounds, 1.2% hits;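 active = activation above the mean of all tested compounds plus 3 SD, set per screening run, cut at about 8.8% in these data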;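 also: cells exposed to compound for 20 h before luminescence read; 0% = DMSO alone and 100% = MG132 at 30 µM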
14-3-3 Bad PPI: disrupts binding of bovine 14-3-3 zeta to phospho-Bad peptide; TR-FRET 14-3-3zeta/Dy647-pBad peptide displacement, 1 h; AID 781; 220,000 compounds, 0.71% hits; P63103; inhibition, % at 21.7 µM;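 active = inhibition above about 70%, limit read from the data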;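 also: 0% = full 14-3-3 plus peptide FRET controls and 100% = background without 14-3-3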
Target sequence (P63103 whole entry, looked up): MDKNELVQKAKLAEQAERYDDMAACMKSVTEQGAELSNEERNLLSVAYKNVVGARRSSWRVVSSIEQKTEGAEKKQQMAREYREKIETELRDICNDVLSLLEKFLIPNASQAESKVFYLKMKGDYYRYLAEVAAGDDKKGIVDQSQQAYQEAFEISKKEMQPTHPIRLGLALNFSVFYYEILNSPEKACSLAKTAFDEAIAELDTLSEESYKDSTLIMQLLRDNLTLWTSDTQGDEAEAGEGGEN
RBBP9 inhibitor: human RBBP9 hydrolase inhibition | O75884 | AID 1515 | recombinant RBBP9, FP-Rh probe fluorescence polarization | inhibition, % at 7.94 µM | 220,000 compounds, 0.2% hits;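 active = inhibition above the campaign mean of all tested compounds plus 3 SD, cut at about 14% in these data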;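 also: plate controls were DMSO wells with RBBP9 for no effect and wells lacking RBBP9 protein for full effect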
Target sequence (O75884 whole entry, looked up): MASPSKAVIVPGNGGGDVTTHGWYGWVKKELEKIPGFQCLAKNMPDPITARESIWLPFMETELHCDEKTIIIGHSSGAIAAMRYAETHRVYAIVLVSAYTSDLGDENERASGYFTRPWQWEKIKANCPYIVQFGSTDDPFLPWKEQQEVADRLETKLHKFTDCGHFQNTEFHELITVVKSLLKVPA
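Test system: recombinant human RBBP9. Quantity: 2.5 µM RBBP9 dispensing solution, before mixing. Detection: FP readout at 525/598 nm. Reagent: Serine-hydrolase probe FP-Rh, 375 nM pre-mixing. Measure: % inhibition. Control set: DMSO-treated enzyme wells and wells lacking RBBP9. Buffer or medium: Tris-NaCl-Pluronic buffer, pH 8.0. Times: preincubation 30 min plus labeling 45 min at 25 °C.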
* = called active by the depositor; [ ] = dose if it differs, or a comment. Hits are enriched below; roughly 2.8% of the tested compounds scored in any of these assays.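 The calls were made as follows, unless noted: active = inhibition above about 30% (limit read from the data); inactive = the rest.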

CCOC(=O)COc1ccc2c(=O)c(-c3ccccc3OC)coc2c1 was read as p47phox inh -2, eIF4E-4G inh 1, Wee1 degr inh -3, 14-3-3 Bad PPI -1 and RBBP9 inhibitor -8.
`CC(C)N1C(=O)/C(=C/c2nc3ccccc3c(=O)n2-c2ccccc2)c2ccccc21` gave p47phox inh -5, eIF4E-4G inh 2, Wee1 degr inh 0, 14-3-3 Bad PPI 77* and RBBP9 inhibitor 3.
`CC(SC(=S)N1CCCC1)C(=O)O` (stereo unspecified) gave p47phox inh -6, eIF4E-4G inh -1, Wee1 degr inh 5, 14-3-3 Bad PPI -14 and RBBP9 inhibitor -4.
Screening CCCCc1ccc(N/C(N)=N/c2nc(C)cc(C)n2)cc1 returned p47phox inh 0, eIF4E-4G inh 1, Wee1 degr inh -1, 14-3-3 Bad PPI -17 and RBBP9 inhibitor 2.
`O=C(CCNc1cccc(F)c1)c1cc2ccccc2o1` gave p47phox inh -9, eIF4E-4G inh 7, Wee1 degr inh -2, 14-3-3 Bad PPI 12 and RBBP9 inhibitor -4.
CC1CCN(C(=S)c2ccc([N+](=O)[O-])cc2)CC1 was read as p47phox inh -12, eIF4E-4G inh -5, Wee1 degr inh -2, 14-3-3 Bad PPI 3 and RBBP9 inhibitor -6.
For C=CCc1ccccc1OCCCCN1CCCC1 the results were p47phox inh -8, eIF4E-4G inh 11, Wee1 degr inh 3, 14-3-3 Bad PPI 79* and RBBP9 inhibitor -4.
`CCc1nn(C(C)C(=O)NC(C)CCc2ccco2)c(=O)c2cc3occc3n12` (stereo unspecified) gave p47phox inh -2, eIF4E-4G inh 0, Wee1 degr inh -1, 14-3-3 Bad PPI -6 and RBBP9 inhibitor -15.
`O=c1c2ccccc2sn1-c1cc(S(=O)(=O)N2CCOCC2)ccc1N1CCCC1` gave p47phox inh 58*, eIF4E-4G inh 56*, Wee1 degr inh -2, 14-3-3 Bad PPI -8 and RBBP9 inhibitor 10.
`Cc1noc(C)c1C(=O)N1CCCc2ccccc21` gave p47phox inh 53*, eIF4E-4G inh 2, Wee1 degr inh 1, 14-3-3 Bad PPI 2 and RBBP9 inhibitor -11.
O=C(CN1CCCCCC1)Nc1ccc(F)c(F)c1 was read as p47phox inh -17, eIF4E-4G inh 3, Wee1 degr inh -1, 14-3-3 Bad PPI 72* and RBBP9 inhibitor 8.
Screening COc1ccc(N(CC(=O)Nc2cccc(C(F)(F)F)c2)S(C)(=O)=O)cc1 returned p47phox inh -8, eIF4E-4G inh -6, Wee1 degr inh 1, 14-3-3 Bad PPI 0 and RBBP9 inhibitor 1.
`O=C(c1c(F)cccc1F)N(Cc1ccccn1)C1CC1` gave p47phox inh -1, eIF4E-4G inh 5, Wee1 degr inh 2, 14-3-3 Bad PPI 41 and RBBP9 inhibitor 3.
CCSc1sccc1C1C(C#N)=C(N)N(c2cccnc2)C2=C1C(=O)CCC2 (stereo unspecified) was read as p47phox inh -3, eIF4E-4G inh -4, Wee1 degr inh 2, 14-3-3 Bad PPI 90* and RBBP9 inhibitor -7.
`CC1(C)OC(=O)N(CCC(=O)Nc2cccc(F)c2)C1(C)O` (stereo unspecified) gave p47phox inh 2, eIF4E-4G inh -2, Wee1 degr inh -2, 14-3-3 Bad PPI -11 and RBBP9 inhibitor -5.
For Cc1cc([N+](=O)[O-])ccc1-c1ccc(/C=N/NC(=O)Cc2ccccc2)o1 the results were p47phox inh -61, eIF4E-4G inh 1, Wee1 degr inh 3, 14-3-3 Bad PPI 2 and RBBP9 inhibitor -9.
Cc1ccc(N2C(=O)c3n[nH]c(C)c3C2c2ccco2)cc1 (stereo unspecified) was read as p47phox inh 46*, eIF4E-4G inh -9, Wee1 degr inh 3, 14-3-3 Bad PPI -2 and RBBP9 inhibitor -4.
`CCCNC(=S)N1CCN(Cc2ccc3c(c2)OCO3)CC1` gave p47phox inh -2, eIF4E-4G inh -1, Wee1 degr inh -4, 14-3-3 Bad PPI 20 and RBBP9 inhibitor -6.
`COC(=O)C1=C(C)NC(=O)C1(Nc1ccc(Cl)cn1)C(F)(F)F` (stereo unspecified) gave p47phox inh -12, eIF4E-4G inh 35*[fluorescence artefact?], Wee1 degr inh 0, 14-3-3 Bad PPI -11 and RBBP9 inhibitor 2.
O=C(Nc1ccccc1N1CCN(C(=O)c2ccccc2)CC1)c1cccc(Cl)c1 was read as p47phox inh -2, eIF4E-4G inh -8, Wee1 degr inh 9.2*, 14-3-3 Bad PPI 2 and RBBP9 inhibitor -3.

Screening data as filed in PubChem BioAssay.
